Reference: ChEMBL document CHEMBL4312027, “Synthesis, characterization, and biological activity of a triphenylphosphonium-containing imidazolium salt against select bladder cancer cell lines” (Eur J Med Chem, 2020)
Calls of active or inactive are those of the source. No cut-off for these calls is given here.

How the values were obtained:
RT-4 = experiment: Growth inhibition of human RT4 cells at 500 uM by Celltiter-Glo luminescent cell viability assay; type: functional, cell-based; settings: TDE = time-dependent effect
Outline: (§1)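 Cells seeded 10000/well, 24 h, then exposed in ATCC-recommended medium to 62.5–2000 μM (two-fold steps) or vehicle for the set time (5–60 min), then normal medium. After 24 h, plates equilibrated 30 min at room temperature, CellTiter-Glo added, 2 min at room temperature, luminescence read. Survival relative to vehicle control; quadruplicate.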

RT-112 [1] = experiment: Growth inhibition of human RT112 cells at 1000 uM measured after 15 to 60 mins by Celltiter-Glo luminescent cell viability assay relative to control; type: functional; settings: read-out: GI; outline: as §1
RT-112 [2] = experiment: Growth inhibition of human RT112 cells at 250 uM measured after 5 to 60 mins by Celltiter-Glo luminescent cell viability assay; type: functional, cell-based
CCRF-CEM = experiment: Growth inhibition of human CCRF-CEM cells assessed as growth percent at 10 uM incubated for 48 hrs by sulforhodamine B assay relative to control; type: functional; settings: read-out: Activity
HL-60(TB) = experiment: Growth inhibition of human HL-60(TB) cells assessed as growth percent at 10 uM incubated for 48 hrs by sulforhodamine B assay relative to control; type: functional; settings: HL-60, 48 h, read-out: Activity
K562 = experiment: Growth inhibition of human K562 cells assessed as growth percent at 10 uM incubated for 48 hrs by sulforhodamine B assay relative to control; type: functional; settings: K562, 48 h, read-out: Activity
MOLT-4 = experiment: Growth inhibition of human MOLT4 cells assessed as growth percent at 10 uM incubated for 48 hrs by sulforhodamine B assay relative to control; type: functional; settings: MOLT-4, 48 h, read-out: Activity
HOP-62 = experiment: Growth inhibition of human HOP62 cells assessed as growth percent at 10 uM incubated for 48 hrs by sulforhodamine B assay relative to control; type: functional; settings: HOP-62, 48 h, read-out: Activity
NCI-H322M = experiment: Growth inhibition of human NCI-H322M cells assessed as growth percent at 10 uM incubated for 48 hrs by sulforhodamine B assay relative to control; type: functional; settings: read-out: Activity
NCI-H522 = experiment: Growth inhibition of human NCI-H522 cells assessed as growth percent at 10 uM incubated for 48 hrs by sulforhodamine B assay relative to control; type: functional; settings: NCI-H522, 48 h, read-out: Activity
HCC 2998 = experiment: Growth inhibition of human HCC2998 cells assessed as growth percent at 10 uM incubated for 48 hrs by sulforhodamine B assay relative to control; type: functional; settings: HCC 2998, 48 h, read-out: Activity
KM12 = experiment: Growth inhibition of human KM12 cells assessed as growth percent at 10 uM incubated for 48 hrs by sulforhodamine B assay relative to control; type: functional; settings: KM12, 48 h, read-out: Activity
SF-268 = experiment: Growth inhibition of human SF268 cells assessed as growth percent at 10 uM incubated for 48 hrs by sulforhodamine B assay relative to control; type: functional; settings: SF-268, 48 h, read-out: Activity
SNB-75 = experiment: Growth inhibition of human SNB75 cells assessed as growth percent at 10 uM incubated for 48 hrs by sulforhodamine B assay relative to control; type: functional; settings: SNB-75, 48 h, read-out: Activity
MDA-MB-435 = experiment: Growth inhibition of human MDA-MB-435 cells assessed as growth percent at 10 uM incubated for 48 hrs by sulforhodamine B assay relative to control; type: functional; settings: MDA-MB-435, 48 h, read-out: Activity
SK-MEL-28 = experiment: Growth inhibition of human SK-MEL-28 cells assessed as growth percent at 10 uM incubated for 48 hrs by sulforhodamine B assay relative to control; type: functional; settings: SK-MEL-28, 48 h, read-out: Activity
OVCAR-5 = experiment: Growth inhibition of human OVCAR5 cells assessed as growth percent at 10 uM incubated for 48 hrs by sulforhodamine B assay relative to control; type: functional; settings: OVCAR-5, 48 h, read-out: Activity
A498 = experiment: Growth inhibition of human A498 cells assessed as growth percent at 10 uM incubated for 48 hrs by sulforhodamine B assay relative to control; type: functional; settings: A498, 48 h, read-out: Activity
RT-112 [3] = experiment: Anticlonogenic activity against human RT112 cells assessed as no colony formation at 250 to 500 uM incubated for 1 hr measured after culturing in normal medium for 10 days by crystal violet staining assay; type: functional, cell-based
Outline: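 Cells seeded at 500/well, treated 24 h later with 250 or 500 μM drug or vehicle for 1 h. Cells were then grown in normal media for 10 days, stained with 0.5% crystal violet in 20% MeOH/water at 4 °C for 5 min, washed, dried and imaged. Run in triplicate.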

TK-10 = experiment: Growth inhibition of human TK10 cells assessed as growth percent at 10 uM incubated for 48 hrs by sulforhodamine B assay relative to control; type: functional; settings: TK-10, 48 h, read-out: Activity
PC-3 = experiment: Growth inhibition of human PC3 cells assessed as growth percent at 10 uM incubated for 48 hrs by sulforhodamine B assay relative to control; type: functional; settings: PC-3, 48 h, read-out: Activity
DU-145 = experiment: Growth inhibition of human DU145 cells assessed as growth percent at 10 uM incubated for 48 hrs by sulforhodamine B assay relative to control; type: functional; settings: DU-145, 48 h, read-out: Activity
RT-112 [4] = experiment: Induction of apoptosis in human RT112 cells assessed as increase in caspase 9 cleavage at 250 uM incubated for 1 hr and measured immediately after treatment by Western blot analysis; type: functional, cell-based
Outline: (§2)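 RT112 seeded 300,000/well; after 24 h, 250 or 500 μM or vehicle. Cells plus floating debris harvested immediately or 24 h after treatment, lysed in RIPA with protease inhibitors. About 30 μg protein heated 10 min at 95 °C with DTT, run on SDS-PAGE. Immunoblotted for PARP and caspase 9, Ran as loading control, ECL detection.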

Mus musculus = experiment: Antitumor activity against anesthetized BBN-induced bladder tumor mouse model assessed as increase in cleaved caspase 3 level in hyperplasia region at 1500 uM administered via intravesical instillation treated for 1 hr administered as 2 doses at 24 hrs interval and measured at 24 hrs after final treatment by hematoxylin and eosin staining based immunohistochemical analysis; type: functional, organism-based
[5] = Toxicity in anesthetized female mouse model assessed as inflammation at 750 to 1500 uM administered via intravesical instillation after bladder evacuation treated for 1 hr followed by repetition of the treatment after 24 hrs and measured at 24 hrs after final treatment; settings: in vivo, other
Outline: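 Female mice anesthetized, 1–3% isoflurane. Bladder evacuated, then 100 μL of 750 or 1500 μM in 10% DMSO/PBS (or vehicle) instilled by 24G angiocatheter. Catheter left in place for a 1 h dwell. Repeated after 24 h; mice sacrificed 24 h after final dose. Bladder histology read for urothelial height and layers.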

RT-112 [6] = experiment: Induction of apoptosis in human RT112 cells assessed as increase in PARP cleavage at 500 uM incubated for 1 hr measured at 24 hrs after treatment by Western blot analysis; type: functional, cell-based; outline: as §2
RT-112 [7] = experiment: Cytotoxicity against human RT112 cells assessed as cellular fragmentation at 250 to 500 uM incubated for 1 hr and measured at 24 hrs after treatment; type: functional, cell-based

Question: With `[Br-].[Br-].c1ccc([P+](CCCc2n(Cc3ccc4ccccc4c3)c3ccccc3[n+]2Cc2ccc3ccccc3c2)(c2ccccc2)c2ccccc2)cc1` as the compound, how does the “growth inhibition (GI)” value (RT-4) read?
Answer: Tde

Question: What about the inhibition of growth at 1000 µM (RT-112 [1]) of the same compound?
Answer: 100%

Question: And the “growth inhibition (GI)” value (RT-112 [2])?
Answer: Active

Question: And the growth at 10 µM (CCRF-CEM)?
Answer: 43.1%

Question: What about the growth at 10 µM (HL-60(TB)) of the same compound?
Answer: 22.6%

Question: And the growth at 10 µM (K562)?
Answer: 23.7%

Question: What about the growth at 10 µM (MOLT-4) of the same compound?
Answer: 57.6%

Question: What about the growth at 10 µM (HOP-62) of the same compound?
Answer: 61.6%

Question: And the growth at 10 µM (NCI-H322M)?
Answer: 63.8%

Question: What about the growth at 10 µM (NCI-H522) of the same compound?
Answer: 60.2%

Question: And the growth at 10 µM (HCC 2998)?
Answer: 53.9%

Question: And the growth at 10 µM (KM12)?
Answer: 32.2%

Question: What about the growth at 10 µM (SF-268) of the same compound?
Answer: 79%

Question: What about the growth at 10 µM (SNB-75) of the same compound?
Answer: 91%

Question: What about the growth at 10 µM (MDA-MB-435) of the same compound?
Answer: 25.2%

Question: And the growth at 10 µM (SK-MEL-28)?
Answer: 37.1%

Question: And the growth at 10 µM (OVCAR-5)?
Answer: 60.1%

Question: And the growth at 10 µM (A498)?
Answer: 67.2%

Question: And the inhibition (RT-112 [3])?
Answer: Active

Question: What about the growth at 10 µM (TK-10) of the same compound?
Answer: 89.2%

Question: And the growth at 10 µM (PC-3)?
Answer: 67.5%

Question: What about the growth at 10 µM (DU-145) of the same compound?
Answer: 82.1%

Question: What about the Activity (RT-112 [4]) of the same compound?
Answer: Active

Question: And the Activity (Mus musculus)?
Answer: Active

Question: What about the Activity [5] of the same compound?
Answer: Non-Toxic

Question: And the Activity (RT-112 [6])?
Answer: Active

Question: And the Activity (RT-112 [7])?
Answer: Active
